# Screening results as filed in PubChem.
# PMI act hi M6P – activators of human phosphomannose isomerase at near-saturating mannose 6-phosphate. P34949. AID 1216. 190,000 tested, 0.34% active. coupled PMI enzyme assay, resazurin fluorescence, 20 min; active compounds read high; 1 = untreated enzyme, 0 = substrate-free blank. activation factor at 20 µM;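 active = activation factor of 2 or more at 20 µM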
# Target sequence (P34949 whole entry, looked up): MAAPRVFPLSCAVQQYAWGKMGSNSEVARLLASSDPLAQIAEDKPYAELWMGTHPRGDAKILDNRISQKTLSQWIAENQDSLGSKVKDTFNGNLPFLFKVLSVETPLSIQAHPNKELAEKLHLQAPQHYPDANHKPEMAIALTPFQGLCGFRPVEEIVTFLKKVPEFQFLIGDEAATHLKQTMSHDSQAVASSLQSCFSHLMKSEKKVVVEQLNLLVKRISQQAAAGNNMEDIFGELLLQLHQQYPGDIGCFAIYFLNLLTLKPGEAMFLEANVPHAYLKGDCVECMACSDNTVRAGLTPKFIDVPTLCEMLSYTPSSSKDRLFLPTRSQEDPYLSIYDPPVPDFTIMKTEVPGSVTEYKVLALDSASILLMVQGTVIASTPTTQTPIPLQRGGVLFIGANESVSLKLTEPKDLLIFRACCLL
#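 Test system: Human PMI in coupled enzyme assay | Input: 15 ng/mL PMI | Medium: HEPES-buffered pH 7.4 with magnesium and detergent | Compound: One concentration, 20 µM, in 1% DMSO | Incubation: Enzyme reaction with compound 20 min at room temperature | Detection: Diaphorase-driven resazurin-to-resorufin fluorescence, excitation 544, emission 590 nm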
# WT yeast gro inh – growth inhibition of WT yeast, mitochondrial fusion screen | 190,000 tested, 2.1% active | mitochondrial fusion phenotypic screen, WT strain | AID 1362 | inhibition, % at 10 µM; in the data active = inhibition above about 58%; tested in S. cerevisiae
# L major viab – reduces viability of Leishmania major promastigotes; resazurin fluorescence viability; inhibition, % at 10 µM; 200,000 tested, 9% active; AID 1063; in the data active = inhibition above about 50%;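 note: promastigotes grown with compound for 44 hours at 28 °C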
# Diaph act CS – activates diaphorase or chemically reduces, flagging diaphorase assay artifacts. activation factor at 20 µM. AID 1229. Diaphorase/resazurin coupled assay, resorufin fluorescence, 16 min; active compounds read high; 1 = vehicle wells, 0 = NADH-free wells. 190,000 tested, 0.005% active;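 active = diaphorase activity raised at least twofold by the compound at 20 µM; inactive = activation factor below 2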
#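 Material: purified diaphorase enzyme from Clostridium kluyveri; Also added: 0.114 mM NADH and 0.1 mM resazurin, final amounts; Doses: single compound dose of 20 µM, 1% DMSO final; Times: 16 min enzyme reaction, ambient temperature; Detection: resorufin fluorescence, excitation 544 nm, emission 590 nm; Measure: increased resorufin signal from activators or reducing compounds.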
# PMI activator – increases human mannose-6-phosphate isomerase activity. P34949. purified human PMI, coupled resazurin fluorescence, 20 min; active compounds read high; 1 = vehicle control, 0 substrate-free wells. activation factor at 20 µM. 190,000 tested, 0.005% active. AID 1214;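 active = activation factor of 2 or more at 20 µM, relative to plate controls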
# An asterisk follows results filed as active; . = not tested or not shown. Most compounds without a hit are left out; they make up all but 10% or so of the library.
SMILES,PMI act hi M6P,WT yeast gro inh,L major viab,Diaph act CS,PMI activator
N#CC1=C(SCC(=O)c2ccc(Br)cc2)NC2=C(C(=O)CCC2)C1c1ccco1 (stereo not given),1.4,20.0,40.1,0.7,1.1
c1ccc2c(c1)COC(CNC1CCCCC1)OC2,0.8,-25.6,-7.3,0.8,0.9
CC[n+]1c(C)sc2cc(C)ccc21,0.9,0.0,-1.5,0.5,0.2
CN(C)S(=O)(=O)c1cccc(-c2cn3ccccc3n2)c1,1.1,.,5.7,1.1,1
c1ccc(CSc2ncnc3c2cnn3Cc2ccccc2)cc1,0.9,67.5*,-3.0,0.8,0.8
COC(=O)N/N=C/c1ccc(-c2cccc(Cl)c2)o1,1,11.5,61.1*,1,0.9
CC(=O)Nc1ccc(NC(=O)c2ccc(COc3ccc4c(C)cc(=O)oc4c3)cc2)cc1,1,-26.0,49.5,1,0.8
O=C1c2ccccc2NC(c2ccc(-c3ccc(Br)cc3)o2)N1O (stereo not given),1.2,-0.1,98.9*,0.7,1.1
CCCCN(C)C1CCN(C(=S)Nc2cccc(OC)c2)CC1,1.1,4.4,79.9*,1,1.1
CNc1nc(SC(C)C(=O)Nc2ccc(Cl)c(Cl)c2)nc(N2CCOCC2)n1 (stereo not given),1,10.9,-0.3,1,1
CC(C)(CNC(=O)/C=C/c1ccc(F)cc1)CNC(=O)/C=C/c1ccc(F)cc1,1,13.8,13.5,0.9,0.8
OCC1(Cc2ccccc2)CCCN(C2CCCC2)C1 (stereo not given),1.1,-9.0,61.1*,1,1
Cc1ccc(N(CC(=O)NC(C)(C)C)C(=O)CNC(=O)c2cccs2)cc1C,1,3.6,0.0,0.9,1
C=CCn1c(N)c(C(=O)OC(C)CC)c2nc3ccccc3nc21 (stereo not given),0.8,2.9,99.9*,0.9,0.9
COc1ccc(-c2nc(CN(C)C(C)c3ccon3)c(C)o2)c(C)c1C (stereo not given),1,4.8,5.7,0.9,0.9
NC(=S)n1[nH]c(-c2ccc([N+](=O)[O-])cc2)c(N=Nc2ccc(Cl)cc2)c1=O,1,78.3*,97.2*,0.7,1
C/C(CC(=O)Nc1ccc2c(c1)OCO2)=N\NC(=O)C(c1ccccc1)c1ccccc1,0.7,7.5,5.3,0.8,0.8
COc1ccc(-n2nc(C(=O)c3cccs3)cc(-c3nc4ccccc4[nH]3)c2=N)cc1,1,-1.5,99.4*,1.1,1
CN(CC(=O)Nc1ccccc1-c1ccccc1)Cc1ccccc1Cl,0.8,70.3*,20.2,0.7,0.8
CCOc1ccc(C(F)(F)F)cc1NC(=O)COc1ccc(C(F)(F)F)cc1[N+](=O)[O-],1,8.3,-4.1,1,1
Cc1ccc(Oc2cc([N+](=O)[O-])cc3c2C(=O)Nc2ccccc2O3)cc1,1,63.9*,3.6,0.8,0.9
COc1cccc(-n2c(SCC(=O)NCc3ccco3)nnc2-c2c[nH]c3ccccc23)c1,0.9,-29.7,98.4*,0.8,0.9
Cc1ccc(-n2c(SCC(=O)N/N=C/c3c(C)nn(-c4ccccc4)c3C)nc3ccccc3c2=O)cc1,0.9,4.1,12.1,0.8,0.7
CCOC(=O)C1CCN(C(=O)Cc2ccc(C)cc2)CC1,1,-2.6,-5.0,0.9,1
Cc1cccc2sc(NNC(=O)c3cc(-c4cccs4)nc4ccccc34)nc12,1.2,59.0*,-8.3,1,1.1
SMILES,PMI act hi M6P,WT yeast gro inh,L major viab,Diaph act CS,PMI activator
O=C(NC(=S)N1CCCc2ccccc21)c1ccc(Cl)cc1,1,47.8,64.2*,0.7,1.1
CCc1cccc2c(C(=O)COC(=O)/C=C/c3ccc(O)c(OC)c3)c[nH]c12,0.9,11.4,98.9*,0.8,0.9
COc1ccc(/C=C/C(=O)c2ccc3ccccc3c2O)cc1CN1CCOCC1,0.8,12.4,33.6,1,0.9
COCCN(Cc1cc2cc3c(cc2nc1Cl)OCO3)C(=O)c1ccc(C)cc1,.,-3.6,25.4,.,.
CCOc1ccc2nc(NC(=O)C3CCN(c4cnccn4)CC3)sc2c1,0.9,19.4,70.1*,0.7,1
CCC(C)(C)NC(=O)/C=C/c1cnc2ccccc2n1,1,-8.1,51.9*,0.9,1
CCCNC(=O)CN(C)CC(=O)Nc1ccccc1C#N,0.9,-15.3,-5.3,0.9,0.9
CN1CCN(CCCNC(=O)c2ccc(CSCc3cccc(Cl)c3)o2)CC1,1,-17.4,99.4*,1.1,0.9
COc1ccc2c(c1)c(=O)c(C(=O)c1ccccc1)cn2Cc1ccc(C)cc1,0.9,25.9,51.7*,0.8,0.9
O=C(CCc1ccccc1)N1CCN(c2ccc([N+](=O)[O-])cc2)CC1,1,16.2,1.2,0.9,1
Cc1cc(=S)[nH]c2c(C)cccc12,1.5,15.5,5.1,0.8,1.3
COc1nc(N/N=C/c2ccc(-c3ccccc3[N+](=O)[O-])o2)nc(N2CCOCC2)n1,0.5,1.9,85.9*,0.6,0.7
CN(C)N1C(N)=C(C#N)C(c2cccc3ccccc23)C2=C1CC(c1ccccc1)CC2=O (stereo not given),0.6,11.3,95.5*,1,0.7
CCCCc1nc2ccccc2c(=O)n1NC(=O)c1c(O)c2ccccc2n(C)c1=O,.,26.7,73.1*,.,.
COc1ccc(C2CC(=O)c3c(ccc4ccccc34)N2)cc1OC (stereo not given),0.9,20.1,99.7*,0.7,0.9
Cc1cc(C)n(Cc2ccccc2)c(=O)c1S(=O)(=O)c1ccccc1,1,-1.8,-1.0,1,1
COc1ccc2c(c1)-c1nc(/N=C/c3cccc(OC)c3O)sc1CC2,0.3,8.6,60.5*,1,0.3
CCN=C1NN=C(c2cc(C)n(CCc3ccccc3)c2C)CS1,2.2*,2.4,-1.4,0.9,1.6
COCCNCC(=O)N1CCCCCC1,1,9.4,-5.5,1,1
CC1=C(C(=O)Nc2nc3ccccc3s2)C(c2ccco2)C(C#N)=C(SCC(=O)NC2CCCCC2)N1 (stereo not given),1.1,-0.1,73.0*,0.9,1.2
O=C(CN(C(=O)c1ccccc1Cl)N1C(=O)CCCC1=O)c1ccc(Cl)cc1,1,7.9,-0.8,1,0.9
COCCCNC(=O)COc1ccc(Br)cc1Cl,1.1,-7.5,42.5,1,1.1
COC(=O)/C(=C\c1c[nH]c2ccccc12)NC(C)=O,1,18.4,-1.4,1.1,1.1
COc1cc(/C=N/NC(=O)CCN2CCN(Cc3ccccc3)CC2)cc(OC)c1OC,0.9,0.1,52.2*,1,0.9
CCN1N=C(c2ccccc2)Cn2c1nc1ccccc12,1.2,18.8,49.8,1,1.2
COc1ccccc1CNC(=O)c1ccc(OC(C)C)cc1,1.1,8.7,-2.6,1,1.1
